Experimental data from publication PMC3601557 (Chemistry & biology, 2012).
Entries after “also recorded” stand apart in the source; their conditions may differ.

What was measured:
[1] = tested on: P. falciparum D10 parasites; test: P. falciparum replication assay; type: cell-based
[2] = tested on: P. falciparum ring stage parasites (food vacuole); test: Phenotypic characterization of treated ring stage parasites; type: cell-based; conditions: 24 hr, Giemsa smears
Outline: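 Synchronized ring-stage cultures (2% parasitemia) were treated with a range of test compound concentrations or DMSO for 24 hr. Morphology was then examined on Giemsa-stained thin blood smears, and the food vacuole defect was scored as enlargement of this acidic organelle.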

FP2, FP2′, and FP3 = test: Competitive ABPP with Cy5-DCG-04 in parasite lysates; type: biochemical, P. falciparum; conditions: D10 lysates, 30 min preincubation, 1 µM Cy5-DCG-04 1 hr
FP1 [3] = biological target: T1, FP1 (Plasmodium falciparum, UniProt P25805); test: Competitive ABPP with Cy5-DCG-04 in parasite lysates; type: biochemical, P. falciparum; conditions: D10 lysates, 30 min preincubation, 1 µM Cy5-DCG-04 1 hr
T1 sequence (P25805 333-569): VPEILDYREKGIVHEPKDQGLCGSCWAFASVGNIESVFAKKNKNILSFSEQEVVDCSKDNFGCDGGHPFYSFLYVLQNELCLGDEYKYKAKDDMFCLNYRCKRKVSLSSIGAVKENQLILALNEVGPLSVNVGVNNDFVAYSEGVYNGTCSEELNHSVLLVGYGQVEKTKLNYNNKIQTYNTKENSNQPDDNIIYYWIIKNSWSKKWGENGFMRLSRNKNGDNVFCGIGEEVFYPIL
Outline: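 Trophozoites were harvested 36 hr post-invasion, freed from RBCs with saponin, and extracted in PBS with 1% NP40. Soluble lysate was diluted 1:10 in acetate buffer (50 mM sodium acetate, 5 mM MgCl2, 5 mM DTT) and pretreated 30 min with test compound over a concentration range. Then 1 µM Cy5-DCG04 was added for 1 hr. Reactions were boiled in loading buffer, resolved by SDS-PAGE, and scanned for in-gel fluorescence.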

FP1 [4] = biological target: T1, FP1; test: Falcipain inhibition in living parasites; type: cell-based, P. falciparum
DPAP1 = biological target: T2, DPAP1 (Plasmodium falciparum, UniProt Q8IIJ9); test: Competitive ABPP with Cy5-DCG-04, DPAP1 labeling; type: cell-based, P. falciparum
T2 sequence (Q8IIJ9 370-599 limits assumed): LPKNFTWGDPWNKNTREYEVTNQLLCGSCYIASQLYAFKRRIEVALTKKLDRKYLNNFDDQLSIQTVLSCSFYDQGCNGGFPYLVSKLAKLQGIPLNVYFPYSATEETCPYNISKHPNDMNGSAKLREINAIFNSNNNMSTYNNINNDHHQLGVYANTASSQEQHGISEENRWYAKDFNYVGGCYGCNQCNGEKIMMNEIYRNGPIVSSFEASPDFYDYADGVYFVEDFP
T2 sequence (Q8IIJ9 600-700 limits assumed): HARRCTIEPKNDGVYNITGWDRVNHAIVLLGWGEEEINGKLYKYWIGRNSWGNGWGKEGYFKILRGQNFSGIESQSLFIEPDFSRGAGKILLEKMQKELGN
T2 sequence (Q8IIJ9 28-209 limits assumed): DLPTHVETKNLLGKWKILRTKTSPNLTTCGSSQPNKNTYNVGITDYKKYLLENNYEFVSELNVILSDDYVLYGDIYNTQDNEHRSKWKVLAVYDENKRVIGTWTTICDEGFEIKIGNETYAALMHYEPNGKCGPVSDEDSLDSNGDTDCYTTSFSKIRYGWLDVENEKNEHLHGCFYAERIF
Outline: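 A P. falciparum culture at 20% parasitemia and 2% hematocrit was exposed to graded test compound for 1 hr. Aliquots were lysed with 0.15% saponin in PBS. Parasite pellets were labelled for 1 hr with 1 µM Cy5-DCG04 in acetate buffer containing 1% NP40. After SDS-PAGE, DPAP1 band fluorescence was quantified and fitted to a sigmoidal dose-response curve to give IC50.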

DPAP3 = test: Competitive ABPP with DPAP activity-based probe FY01; type: biochemical, P. falciparum; conditions: competitive ABPP with FY01, Figure S3
[5] = biological target: T3, recombinantly produced FP2 (Plasmodium falciparum, UniProt Q8I6U4); test: Kinetics of substrate turnover inhibition; type: biochemical, P. falciparum
T3 sequence (Q8I6U4 244-484): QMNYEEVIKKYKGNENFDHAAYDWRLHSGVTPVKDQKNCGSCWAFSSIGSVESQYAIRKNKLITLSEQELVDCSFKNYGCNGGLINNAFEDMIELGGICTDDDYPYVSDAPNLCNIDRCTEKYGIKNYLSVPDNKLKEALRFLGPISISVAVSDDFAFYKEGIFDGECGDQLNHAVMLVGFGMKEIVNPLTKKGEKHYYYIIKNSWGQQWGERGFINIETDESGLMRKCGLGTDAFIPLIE
Outline: (§1)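 Fluorescence (ex 350 nm, em 460 nm) was followed for 2 hr at several inhibitor concentrations. Turnover relative to DMSO controls (v/v0) was fitted to an irreversible inhibition model; ki = kobs/[I].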

[6] = biological target: T4, recombinantly produced FP3 (Plasmodium falciparum, UniProt Q8IIL0); test: Kinetics of substrate turnover inhibition; type: biochemical, P. falciparum
T4 sequence (Q8IIL0 243-492): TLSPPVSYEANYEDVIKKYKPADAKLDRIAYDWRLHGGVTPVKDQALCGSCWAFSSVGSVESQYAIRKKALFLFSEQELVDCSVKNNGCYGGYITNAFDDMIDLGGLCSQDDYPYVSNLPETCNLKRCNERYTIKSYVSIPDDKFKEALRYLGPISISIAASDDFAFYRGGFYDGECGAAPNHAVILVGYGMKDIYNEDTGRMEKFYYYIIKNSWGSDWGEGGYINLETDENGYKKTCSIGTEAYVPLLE
Outline: as §1

cathepsin L = cathepsin L (Mus musculus, UniProt P06797); type: cell-based; conditions: mouse macrophages, 0.5 µM
cathepsin L, sequence (P06797 114-334): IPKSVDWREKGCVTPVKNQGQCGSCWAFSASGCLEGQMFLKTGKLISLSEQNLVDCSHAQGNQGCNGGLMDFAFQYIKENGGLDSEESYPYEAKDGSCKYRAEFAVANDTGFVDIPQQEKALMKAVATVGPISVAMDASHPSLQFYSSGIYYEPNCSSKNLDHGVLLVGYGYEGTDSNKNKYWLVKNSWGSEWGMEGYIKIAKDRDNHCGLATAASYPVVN
Outline: (§2)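 Bone marrow-derived mouse macrophages were preincubated with 0.5 or 5 µM test compound. Residual protease activity was then read in protein extracts by labelling with either a broad papain-like cysteine protease activity-based probe (cathepsins) or a proteasome-specific activity-based probe (proteasome).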

[7] = tested on: cathepsins B, H, S, and Z; type: cell-based; conditions: mouse macrophages, 5 µM
Outline: as §2

proteasome = type: cell-based; conditions: mouse macrophages preincubated with 0.5 µM and 5 µM
Outline: as §2

[8] = tested on: proteins in the 28 kDa region (food vacuole falcipains); test: Labeling of intact schizonts with rhodamine probes; type: cell-based, P. falciparum; conditions: pretreatment with 10 µM nonfluorescent compound, then 10 µM RhSym4 1 hr
Outline: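 Purified schizonts were pretreated with 10 µM nonfluorescent competitor or DMSO. They were then incubated 1 hr with 10 µM rhodamine-tagged probe in PBS. Samples were boiled in loading buffer, proteins resolved by SDS-PAGE, and labelled bands detected by flatbed fluorescence scanning.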

red blood cells (RBCs) = conditions: even at the highest tested concentrations (>25 µM); ref Conroy et al., 2010; cited from earlier work

CC[C@H](C)[C@@H](C(=O)O[C@@H](CC(C)C)C(=O)N[C@@H](CC(C)C)C(=O)N[C@@H](C)/C=C/C(=O)N1C(=O)C=C(OC)[C@@H]1C)N(C)C [Sym4, symplostatin 4]
fold higher concentration for parasite killing than for food vacuole defect ([1]; EC50 0.7 µM versus 0.1 µM): 7 fold | fold more potent than Sym4^mmp → Ala (EC50) ([1]; replication assay, 75 hr): 40 fold | concentration causing swollen food vacuole phenotype [2]: 0.1 µM | concentration inhibiting Cy5-DCG-04 labeling of FP2, FP2′, and FP3 (FP2, FP2′, and FP3): 1.5 nM | concentration inhibiting Cy5-DCG-04 labeling of FP1 (FP1 [3]): > 1.6 µM | IC50 (FP1 [4]): 0.14 ± 0.023 µM | inhibition of DPAP1 (DPAP1; competitive ABPP with Cy5-DCG04, Figure 4): neither DPAP1 (Figure 4) nor DPAP3 (Figure S3) is inhibited | inhibition of DPAP1 (DPAP1; living parasites, 1 hr, at 1 µM): did not inhibit | inhibition of DPAP3 (DPAP3): neither DPAP1 (Figure 4) nor DPAP3 (Figure S3) is inhibited | mode of inhibition [5]: irreversible inhibitor | mode of inhibition [6]: irreversible inhibitor | inhibition of cathepsin L (cathepsin L): inhibit; also recorded: inhibits a large portion | inhibition of cathepsins B, H, S, and Z [7]: also inhibited; also recorded: required ten times higher concentrations (i.e., 5 µM) to reach the same inhibition level | inhibition of the proteasome (proteasome): did not inhibit; also recorded: does not inhibit | competition of RhSym4 labeling [8]: sensitive to preincubation | lysis of red blood cells (red blood cells (RBCs)): no lysis
